The sample as a whole holds a higher share of hits than the screen did.
T cruzi growth-1 = blocks T. cruzi growth in NIH3T3 culture; T. cruzi beta-gal in NIH3T3, GalScreen luminescence, 90 h; inhibition, % at 8.34 µM; actives 5.9% (n = 77,000); AID 624255;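 active = mean inhibition above about 93%, with at least 55% of replicates each passing it, limit read from the data, passing the limit was not always enough; inconclusive = only one of those two conditions holds; inactive = neither condition holds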
GASC1 inh = inhibitors of human demethylase GASC-1 KDM4C | Q9H3R0 | GST-KDM4C 2-372, H3K9me3 peptide, LANCE TR-FRET | inhibition, % at 12.5 µM | actives 0.15% (n = 96,000) | AID 720574;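 active = mean replicate inhibition above about 25%, with at least 55% of replicates also reaching it, limit read from the data, passing the limit was not always enough; inconclusive = only one of those two conditions met; inactive = neither condition met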
Target sequence (Q9H3R0 2-372 limits assumed): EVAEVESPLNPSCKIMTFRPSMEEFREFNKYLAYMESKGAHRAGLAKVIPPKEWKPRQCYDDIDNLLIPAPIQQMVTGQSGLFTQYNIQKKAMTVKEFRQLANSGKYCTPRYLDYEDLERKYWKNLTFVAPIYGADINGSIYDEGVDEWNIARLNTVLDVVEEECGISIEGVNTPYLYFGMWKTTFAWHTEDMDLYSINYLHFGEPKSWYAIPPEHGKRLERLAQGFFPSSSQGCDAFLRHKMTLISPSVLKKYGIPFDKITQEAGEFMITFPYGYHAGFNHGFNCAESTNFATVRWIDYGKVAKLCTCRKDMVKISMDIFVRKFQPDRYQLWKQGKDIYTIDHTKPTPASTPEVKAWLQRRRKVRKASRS
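System: N-terminal GST-fused human GASC-1 (KDM4C) fragment, residues 2-372; amount: enzyme final amount 10 nM; incubation: reaction 30 min RT, detection step 1 h RT; medium: HEPES buffer, pH 7.5, plus ascorbate; technique: LANCE TR-FRET, Eu antibody, ULight-streptavidin, EDTA, ex 340 nm, em 618/671 nm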
IDH1 R132H inh = inhibitors of human IDH1 R132H. inhibition, % at 10 µM. IDH1 R132H reductase, diaphorase/resazurin fluorescence, 60 min. actives 0.18% (n = 70,000). AID 624101. O75874; in the data active = inhibition above about 34%; inconclusive = no clear call, values can overlap the other calls; inactive = below about 11%
T cruzi growth-2 = inhibitors of T. cruzi proliferation; actives 72% (n = 5,600); T. cruzi beta-gal in NIH3T3, GalScreen luminescence, 90 h; AID 651739; inhibition, % at 8.35 µM; shares compounds with T cruzi growth-1;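 active = mean replicate inhibition above about 95% and at least 55% of replicates individually reaching it, limit read from the data; inconclusive = only one of the two criteria is met; inactive = neither criterion is met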
T cruzi growth-3 = blocks T. cruzi growth in NIH3T3 host cells. shares compounds with T cruzi growth-1. T. cruzi beta-gal in NIH3T3, GalScreen luminescence, 90 h. inhibition, % at 2.09 µM. actives 21% (n = 5,600). AID 651740;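 active = mean inhibition above about 95%, with at least 55% of replicates also reaching it, limit read from the data; inconclusive = meets just one of the two conditions; inactive = meets neither condition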
NIH3T3 tox = NIH/3T3 (mouse) viability loss. shares compounds with T cruzi growth-1. AID 651742. NIH/3T3 viability, CellTiter-Glo ATP luminescence, 90 h. actives 14% (n = 5,600). cytotoxicity (signal decrease), % at 8.35 µM;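 active = mean signal decrease across replicates above about 35% based on untreated-well scatter, with enough replicates individually passing, limit read from the data; inconclusive = no rule stated though some were filed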
3T3 cytotox 2 = cytotoxicity in mouse NIH/3T3 fibroblasts; shares compounds with T cruzi growth-1; NIH/3T3 viability, CellTiter-Glo ATP luminescence, 90 h; inhibition, % at 24.9 µM; actives 56% (n = 5,600);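 active = mean loss of cell viability signal at or above a set limit, and enough replicates individually reaching it; inconclusive = meets only the mean limit or only the replicate share; inactive = meets neither condition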
Hits are given with their value; - = inactive; ? = inconclusive; . = not tested or not shown.

SMILES | T cruzi growth-1 | GASC1 inh | IDH1 R132H inh | T cruzi growth-2 | T cruzi growth-3 | NIH3T3 tox | 3T3 cytotox 2
C[C@H](CO)N1C[C@H](C)[C@H](CN(C)S(=O)(=O)c2ccc(Cl)cc2)OCCCC[C@H](C)Oc2ccc(NC(=O)Nc3cccc4ccccc34)cc2C1=O | 98 | - | . | 111 | 102 | - | ?
C[C@@H]1CCCCO[C@H](CN(C)C(=O)Nc2ccc(C(F)(F)F)cc2)[C@@H](C)CN([C@H](C)CO)C(=O)c2cc(NS(=O)(=O)c3ccccc3)ccc2O1 | - | - | - | . | . | . | .
COc1cccc(S(=O)(=O)Nc2ccc3c(c2)[C@H]2C[C@H](CC(=O)NCc4cccc(F)c4)O[C@H](CO)[C@H]2O3)c1 | - | - | - | . | . | . | .
CO[C@@H]1CN(C)C(=O)c2ccc(NC(=O)c3cnccn3)cc2OC[C@@H](C)N(C(=O)C2CC2)C[C@H]1C | - | - | - | . | . | . | .
COc1ccccc1-c1ccc([C@H]2[C@@H](CO)N(C(=O)C3CCCCC3)[C@H]2C#N)cc1 | - | - | - | . | . | . | .
C[C@H](CO)N1C[C@H](C)[C@H](CN(C)C(=O)c2ccncc2)Oc2cc(/C=C/c3ccccc3)ccc2S1(=O)=O | 103.1 | - | - | 96.8 | - | - | 59.5
CC(=O)Nc1ccc2c(c1)C(=O)N(C)[C@H]1CC[C@H](CC(=O)NCc3ccccc3Cl)O[C@@H]1CO2 | - | - | . | . | . | . | .
C/C=C/c1ccc2c(c1)O[C@H](CN(C)C(=O)Nc1ccc(F)cc1)[C@H](C)CN([C@@H](C)CO)S2(=O)=O | - | - | - | . | . | . | .
CO[C@H]1CN(C)C(=O)c2ccc(NC(=O)Nc3cccc(F)c3)cc2OC[C@H](C)N(C(=O)C2CC2)C[C@H]1C | - | - | - | . | . | . | .
C[C@@H]1CN([C@H](C)CO)S(=O)(=O)c2ccc(C#Cc3cccc(F)c3)cc2O[C@@H]1CN(C)S(=O)(=O)c1ccccc1F | 104 | - | - | 102 | 113 | - | 40
N#Cc1cccc(-c2ccc3c(c2)[C@H]2[C@H](CCN2S(=O)(=O)c2ccccc2F)[C@@H](CO)N3)c1 | 107 | - | . | ? | - | - | 55
CO[C@H]1CC[C@H]2CCOc3c(C#N)cccc3C(=O)N(C)[C@@H](C)C(=O)N(C)C[C@H]1O2 | - | - | - | . | . | . | .
Cc1ccc(S(=O)(=O)N[C@H]2CC[C@@H](CCNC(=O)Cc3ccccn3)O[C@H]2CO)cc1 | - | - | - | . | . | . | .
CN(C)C(=O)c1ccc(-c2ccc([C@@H]3[C@H]4CN(C(=O)C5CCCC5)CCCCN4[C@H]3CO)cc2)cc1 | 114 | . | . | - | - | 38 | 38
C[C@H](CO)N1C[C@H](C)[C@@H](CN(C)C(=O)Nc2ccccc2)OCc2ccccc2-c2ccccc2C1=O | - | - | - | . | . | . | .
C[C@@H]1CN([C@@H](C)CO)S(=O)(=O)c2ccc(/C=C/c3ccccc3)cc2O[C@H]1CN(C)C(=O)Nc1ccc(F)cc1 | 131.5 | - | - | 98.5 | 96.0 | 38.7 | 60.9
C/C=C/c1ccc2c(c1)O[C@@H](CN(C)C(=O)Nc1ccc(F)cc1)[C@H](C)CN([C@@H](C)CO)S2(=O)=O | - | - | - | . | . | . | .
C[C@@H]1CN([C@@H](C)CO)C(=O)c2cccc(NS(=O)(=O)c3cn(C)cn3)c2O[C@@H]1CN(C)CC1CCCCC1 | - | - | . | . | . | . | .
O=C(C[C@H]1CC[C@@H](NC(=O)c2ccc3c(c2)OCO3)[C@@H](CO)O1)NCc1ccc(F)cc1 | - | - | - | . | . | . | .
CCC(=O)N(C)C[C@H]1Oc2cc(C#CC3CCCCC3)ccc2S(=O)(=O)N([C@H](C)CO)C[C@@H]1C | 108 | - | . | 102 | - | - | 83
O=C(c1ccccc1)N1CC[C@@H]2[C@H]1c1cc(C#Cc3ccccc3F)ccc1N[C@@H]2CO | 103.9 | - | . | 111.7 | - | - | -
Cc1ccc(S(=O)(=O)N(C)C[C@@H]2OCCCC[C@@H](C)Oc3ccc(NC(=O)C4CCCCC4)cc3C(=O)N([C@@H](C)CO)C[C@H]2C)cc1 | - | - | . | . | . | . | .
Cc1ccc(S(=O)(=O)N(C)C[C@@H]2OCCCC[C@@H](C)Oc3ccc(NC(=O)Nc4cccc5ccccc45)cc3C(=O)N([C@H](C)CO)C[C@@H]2C)cc1 | . | - | . | . | . | . | .
O=C(C[C@@H]1CC[C@@H](NC(=O)Nc2ccc(C(F)(F)F)cc2)[C@@H](CO)O1)NCc1ccccn1 | - | - | - | . | . | . | .
